Assay outcomes (PubChem BioAssay)
The list is not random: actives were taken first. Their share in the collection is about 1.6%.
p97 inhibitor – inhibitors of human p97 ATPase; recombinant p97 ATPase, Kinase-Glo ATP luminescence, 3 h; 220,000 tested, 0.42% active; inhibition, % at 8 µM; AID 1481; P55072; in the data active means inhibition above about 15%;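 further: 0% = DMSO vehicle and 100% = wells lacking enzyme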
Tb MetRS inh – blocks T. brucei methionyl-tRNA synthetase activity. purified T. brucei MetRS, ATP depletion, Kinase-Glo luminescence. inhibition, % at 11.9 µM. 360,000 tested, 0.4% active. AID 624268;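 active means inhibition above a per-plate cutoff of the control wells' mean inhibition plus 3 SD, cut at about 5.5% in these data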;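 further: 0% = DMSO wells median and 100% = median of wells with control inhibitor compound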
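assay system = parasite MetRS enzyme | timing = 15 min preincubation, 2 h reaction, all 25 °C | evaluation = percent inhibition relative to median high and low control wells | medium = HEPES buffer containing pyrophosphatase, BSA, spermine, DTT | compound = single dose, 11.9 µM final nominal, 0.9% final DMSO | detection = Kinase-Glo luminescence, ATP depletion format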
eIF4E 4G PPI – blocks eIF4E binding to eIF4G; TR-FRET eIF4E-eIF4GI(517-606) binding, 2 h; AID 782; inhibition, % at 21.7 µM; 220,000 tested, 0.37% active;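 further: 0% = full FRET control wells and 100% = background wells lacking eIF4GI fragment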
14-3-3 Bad PPI – disrupts binding of bovine 14-3-3 zeta to phospho-Bad peptide | AID 781 | TR-FRET 14-3-3zeta/Dy647-pBad peptide displacement, 1 h | 220,000 tested, 0.71% active | inhibition, % at 21.7 µM;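 active means inhibition above about 70%, limit read from the data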;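 further: 0% = full 14-3-3 plus peptide FRET controls and 100% = background without 14-3-3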
Target sequence (P63103 whole entry, looked up): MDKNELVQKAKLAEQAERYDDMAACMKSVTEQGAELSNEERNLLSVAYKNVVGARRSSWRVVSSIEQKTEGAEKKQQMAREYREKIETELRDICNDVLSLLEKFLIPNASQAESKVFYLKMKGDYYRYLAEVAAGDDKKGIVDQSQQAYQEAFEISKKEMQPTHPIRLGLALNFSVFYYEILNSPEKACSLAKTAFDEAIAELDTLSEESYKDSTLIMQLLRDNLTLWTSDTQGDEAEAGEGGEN
SUMO HTRF inh – inhibitors of human SUMOylation (UBC9) | inhibition, % at 35 µM | P63279 | HTRF SUMOylation assay, SAE1/SAE2 + UBC9, in vitro | 290,000 tested, 0.36% active; in the data active means inhibition above about 50%, passing the limit was not always enough
Target sequence (P63279 whole entry, looked up): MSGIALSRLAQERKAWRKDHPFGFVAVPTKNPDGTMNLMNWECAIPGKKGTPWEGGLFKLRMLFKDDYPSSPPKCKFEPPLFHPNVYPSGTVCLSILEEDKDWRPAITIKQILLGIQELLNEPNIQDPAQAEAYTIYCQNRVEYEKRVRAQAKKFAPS
p47phox inh – p47phox (human) inhibition; P14598; p47phox/p22phox peptide binding, fluorescence polarization, 2 h; inhibition, % at 24.7 µM; 220,000 tested, 0.53% active;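 further: 0% = p47phox with labelled peptide and 100% = labelled peptide alone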
* hit, by the source's call; / = not tested or not shown; [ ] = another dose, or the depositor's remark.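 How the source made its calls, unless noted: active means inhibition above about 30% (limit read from the data); inactive means the rest.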

SMILES	p97 inhibitor	Tb MetRS inh	eIF4E 4G PPI	14-3-3 Bad PPI	SUMO HTRF inh	p47phox inh
CCn1c(Cc2c(C)[nH]c3ccccc23)nnc1SCC(=O)NCc1ccccc1	-4	1	0	0	9	41*
Cc1ccc(S(=O)(=O)N(C(=O)c2ccco2)c2cc3sc(=O)oc3c3ccccc23)cc1	8	0	1	7	56*	-7
COc1cccc(C2=NNC(=NCc3ccccc3)SC2)c1	6	0	-2	-5	-1	-7
CCOc1ccc(N(CC(=O)Nc2c(C)cc(C)cc2C)C2=NC3CS(=O)(=O)CC3S2)cc1 (centres undefined)	/	0	/	/	/	/
COc1cc(CN2CCN(c3ccc(C)cc3)CC2)cc([N+](=O)[O-])c1O	-7	/	-3	83*	22	-6
Cc1nc(S/C(=C/c2ccc(OCc3ccc(C(=O)O)cc3)cc2)C(=O)O)n[nH]1	3	-1	0	20	58*	-48
COc1ccccc1CNC(=O)C[C@H]1CC[C@@H]2[C@H](COC[C@H](O)CN2Cc2ccc3c(c2)OCO3)O1	/	0	/	/	/	/
CC1(C)CC(=O)C2=C(C1)Nc1cc3c(cc1C2c1ccc2c(c1)OCO2)OCO3 (centres undefined)	3	0	0	0	21	59*
Cc1ccccc1NC(=S)Nc1cccc2cnccc12	11	-1	-1	-6	97*	-18
Cc1cccc(C(=O)NC(C)C(c2cccs2)N2CCOCC2)c1 (centres undefined)	1	0	97*	-5	14	-11
Cn1ccsc1=NC(=O)c1cccc(C#N)c1	/	-1	/	/	-7	/
COc1cc2ccccc2cc1C(=O)N1CCN(C(C)=O)CC1	/	0	/	/	-6	/
OCC[C@@H]1C[C@H](O)[C@@H](O)[C@]2(OCCc3ccccc32)O1	/	0	/	/	13	/
CN(C)c1ccc(/C=N/NC(=O)c2ccc(CN3C(=O)c4cccc5cccc3c45)cc2)cc1	7	/	-9	2	11	-31
COc1cccc([C@@H]2CC=C(C(=O)O)CN2S(=O)(=O)c2ccc(C)cc2)c1	/	1	/	/	/	/
CCOc1ccccc1NC(=O)c1c(Br)cnn1C	-7	-1	-24	5	2	38*
CCCCn1nnnc1C(c1cc2ccccc2o1)N1CCN(C(=O)OCC)CC1 (centres undefined)	/	-1	/	/	/	/
O=C1CC(c2ccco2)CC(O)=C1C=Nc1cc(Cl)cc(Cl)c1 (centres undefined)	5	0	52*	-5	19	-1
COc1cccc(C(=O)Nc2cccc(-c3ccc4nncn4n3)c2)c1OC	6	-1	-1	-9	-3	-9
CCCn1c(SCC(=O)Nc2ccc(S(=O)(=O)N3CCOCC3)cc2)n[nH]c1=O	/	0	/	/	/	/
CCNCC(O)COCC(O)CNCC (centres undefined)	4	0	46*	4	-6	-12
COc1ccc(CN2CCN(S(=O)(=O)c3ccc(NC(C)=O)cc3)CC2)cc1OC	5	0	7	68	-3	-4
CCCC(c1nnnn1Cc1ccco1)N1CCC(C(N)=O)CC1 (centres undefined)	3	-1	-4	71*	9	-29
CC(C)(O)c1nnn(-c2ccccc2)c1C(F)(F)F	7	-1	-1	2	-18	-23
O=C(NCc1ccco1)C1CCCN1C(=O)Nc1ccc(Br)cc1 (centres undefined)	/	0	/	/	5	/
SMILES	p97 inhibitor	Tb MetRS inh	eIF4E 4G PPI	14-3-3 Bad PPI	SUMO HTRF inh	p47phox inh
Cc1nn(-c2ccccc2)c2sc(C(=O)NNC(=O)COc3ccccc3)cc12	1	0	3	12	55*	10
O=C(O)CC1S/C(=N/N=C/c2ccc(-c3ccc(Cl)c([N+](=O)[O-])c3)o2)NC1=O (centres undefined)	4	1	1	-11	32	-10
CCC(C)N1CCN(C(=O)c2cccs2)CC1 (centres undefined)	1	0	0	70*	/	-15
CC1CC(C)CN(CCOc2ccc(Cl)cc2Cl)C1 (centres undefined)	-5	2	-4	72*	-2	-18
CCc1ccc(OCCOCC(O)CNC(C)(C)C)cc1 (centres undefined)	3	0	-2	-1	-3	-13
O=c1c2ccccc2nc(CSc2nnnn2-c2ccccc2)n1-c1ccccc1Cl	-2	-1	10	42	3	40*
O=S1(=O)N[C@@H](Cc2ccccc2)COc2cc(N3CC[C@H](O)C3)ccc21	/	-1	/	/	/	/
O=C(Nc1cnn(C23CC4CC(CC(C4)C2)C3)c1)c1cnn2c(C(F)(F)F)cc(-c3ccco3)nc12	-2	-1	7	77*	33	33*
Cc1cc(C)c(Nc2cc(S(=O)(=O)O)c(N)c3c2C(=O)c2ccccc2C3=O)c(C)c1	-9	-1	56*[fluorescence artefact?]	73*[fluorescence artefact?]	45	59*
O=C(CN1CCN(Cc2ccccc2)CC1)Nc1ccccc1	/	1	/	/	-7	/
COc1ccc(C(=O)CNc2cccc(F)c2)cc1	/	0	/	/	-3	/
COc1ccc(NC(=O)C(c2ccc(C#N)cc2)n2c(=O)c(-c3cc4ccccc4[nH]3)nc3ccccc32)cc1 (centres undefined)	/	0	/	/	/	/
Cn1nc(-c2ccccc2)c(CSc2ccccc2Cl)c1Cl	-7	-1	-6	9	1	34*
C=CCNC(=S)N1CCN(CCN=CC2=C(O)CC(c3ccco3)CC2=O)CC1 (centres undefined)	1	0	-9	-15	3	35*
O=C(NCCN1CCC(n2c(=O)[nH]c3ccccc32)CC1)N1c2ccccc2Sc2ccccc21	/	-1	/	/	/	/
CC(C)CNC(=O)Cn1c(=O)c2c(ncn2CC(C)C)n(Cc2ccccc2)c1=O	2	0	0	90*	4	-3
CC(C)c1ccc(C(=O)N2CCCCC2c2cc(C(=O)NCc3cccnc3)no2)cc1 (centres undefined)	/	0	/	/	/	/
O=C1CC(=O)N2N=C(c3ccc([N+](=O)[O-])cc3)SC2=N1	6	0	2	7	-3	-2
Cc1ccc(NC(=O)CN2C(=O)/C(=C3\SC(=S)N(C4CCS(=O)(=O)C4)C3=O)c3ccccc32)cc1 (centres undefined)	-1	1	1	93*[fluorescence artefact?]	13	76*
CCOC(=O)Nc1ccc(S(=O)(=O)NCc2ccccc2)cc1	4	0	3	-6	20	38*
Cc1oc2c(c(C)cc3oc(=O)c(CC(=O)N[C@H](C(=O)O)C(C)C)c(C)c32)c1C	/	0	/	/	51*	/
Cc1ccc2oc(=O)c3cnn(CC(=O)Nc4cc(-c5cccc(F)c5)no4)c3c2c1	-2	0	-1	38	-5	8
c1ccc2c(c1)OCc1cn[nH]c1-2	-4	-1	51*	2	8	1
CCOC(=O)c1sc(N)nc1C(C)(C)C	-1	0	7	74*	4	-11
